Assay outcomes from PubChem BioAssay.
Compounds with a hit are over-represented: about 1.9% of the library has one in this group of screens.
IMP-1 inh: IMP-1 metallo-beta-lactamase inhibitors, primary screen, biochemical, epi-absorbance readout, Pseudomonas aeruginosa enzyme | 0.45% of 290,000 active | purified IMP-1, nitrocefin hydrolysis, epi-absorbance fluorescence | AID 1556, 2009 | inhibition, % at 5.6 µM | metallo-beta-lactamase IMP-1 (Pseudomonas aeruginosa);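 active = inhibition above the mean plus 3 SD of all compounds in the same screening run, cut at about 4.5% in these data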;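 note: 0% = IMP-1 with DMSO and 100% = DMSO wells lacking enzyme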
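System: Purified recombinant IMP-1 metallo-beta-lactamase enzyme | Measured by: Fluorescence quenching readout, ex 480/em 530 nm | Replication: Singlicate | Incubation: 15 min preincubation plus 25 min reaction at 25 °C | Evaluation: Percent inhibition from optical density relative to buffer-blank wells | Benchmarks: DMSO with and without IMP-1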
CTSL1 counter: Fasciola hepatica cathepsin L1 inhibitors, primary screen, counter-screen for PFM18AAP inhibitor project, biochemical, QFRET, fluorogenic peptide substrate | recombinant F. hepatica cathepsin L1, Z-Leu-Arg-MCA fluorescence | inhibition, % at 5.96 µM | 0.49% of 300,000 active;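 active = inhibition above the mean of all tested compounds plus 3 SD, set per screening campaign, cut at about 17% in these data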;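 note: 0% = plate median of test compound wells and 100% = 1 µM Z-Phe-Ala-diazomethylketone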
VIM-2 inh: VIM-2 metallo-beta-lactamase inhibitors, primary screen, biochemical, epi-absorbance readout, Pseudomonas aeruginosa enzyme; inhibition, % at 5.6 µM; 0.89% of 290,000 active; purified VIM-2, nitrocefin hydrolysis, epi-absorbance fluorescence;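 active = inhibition above the mean of all tested compounds plus 3 SD, cutoff set per screening run, cut at about 7.5% in these data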;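 note: red hydrolysis product quenches plate fluorescence so inhibitors raise well fluorescence; 0% = enzyme with DMSO and 100% = DMSO without enzyme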
p-CIP stab down: p/CIP-EGFP fusion destabilizers, primary screen, fluorescence, F442A cells | Q05BA5 | 16 h | decrease of EGFP signal, % at 10 µM | 0.01% of 290,000 active;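 active = EGFP signal decrease of at least 30% at 10 µM or well 3 SD below plate mean, unless failing retest; inactive = the rest, including hits failing retest or dose response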
UBC9 SUMO inh: inhibitors of in vitro SUMOylation cascade, primary screen, biochemical, HTRF, uHTS. 0.36% of 290,000 active. AID 2006, 2009. HTRF SUMOylation assay, SAE1/SAE2 + UBC9. SUMO-conjugating enzyme UBC9 (Homo sapiens), P63279. inhibition, % at 35 µM; in the data active = inhibition above about 50%, passing the limit was not always enough
T cell modulator: modulators of CD8 T cell-vesicle binding, primary screen, mouse 2C CD8+ T cells, flow cytometry. 2C CD8+ T cell-vesicle binding; hits give low values. response (vesicle binding), % at 7 µM. 0.068% of 330,000 active;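 active = response, share of CD8 T cells binding vesicles, and their 90th percentile fluorescence all below set limits, cut at about 80% in these data, passing the limit was not always enough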;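 note: values below 100% mean blocked vesicle binding to the CD8+ T cells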
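Also added: QL9-peptide-loaded Drosophila micro-vesicles bearing Ld, ICAM-1 and B7-1; Test system: purified 2C TCR transgenic mouse naive CD8+ T cells; Measured by: cytometric PE anti-B7-1 and Alexa647 anti-CD8 signals after 1% paraformaldehyde fixation; Timing: binding step 1.5 h, 37 °C, antibody labelling 20 min, ice.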
* marks the source's active call; other numbers are inactive results; i = inactive; . = not tested or not shown.

SMILES | IMP-1 inh | CTSL1 counter | VIM-2 inh | p-CIP stab down | UBC9 SUMO inh | T cell modulator
Cn1c2ccccc2c2cc(C(=O)NNC(=O)CCl)sc21 | -4 | 94* | -3 | -5 | 4 | 156
CCC(C)N(C(=O)Cn1nnc(-c2ccc(F)cc2)n1)C1CCS(=O)(=O)C1 (stereo not given) | -2 | 2 | 0 | -23 | 5 | 187
S=C(NCCc1cnc[nH]1)NC1CCCC1 | -5 | -4 | -3 | 11 | -10 | 319
COc1ccc(NC(=O)COc2cccc3c2CCN(Cc2cccnc2)C3=O)cc1 | -1 | -3 | 0 | -15 | 4 | 266
Cc1ccc(S(=O)(=O)NCC(=O)OC(C(=O)c2ccccc2)c2ccccc2)cc1 (stereo not given) | -5 | -43 | -2 | -7 | -11 | 270
Cc1ccccc1NC(=S)NCc1ccc2c(c1)cc(C)n2C | 43* | -2 | -5 | -3 | 12 | 313
COc1ccc(S(=O)(=O)n2nc(OC(=O)c3c(-c4ccccc4Cl)noc3C)cc2N)cc1 | -2 | 18* | 0 | -46 | 4 | 243
CCn1cc(CNC(=O)c2c(-c3c(Cl)cccc3Cl)noc2C)c(C)n1 | -3 | -3 | -1 | -18 | 7 | 202
Cc1cccn2c(=O)c(C(=O)NCCCN3CCCCC3C)c(O)nc12 (stereo not given) | -2 | -2 | 9.5* | 0 | 9 | 232
O=C(Nc1cccc2c1C(=O)NC2=O)c1ccc(N2C(=O)CCC2=O)cc1 | 2 | 42* | 0 | -3 | 9 | 221
CCCCn1c(NC(=O)c2ccco2)c(S(=O)(=O)c2ccc(C)cc2)c2nc3ccccc3nc21 | -1 | . | -1 | -13 | 100* | .
CC(C)=CCC/C(C)=C/CC/C(C)=C/COc1ccc2ccc(=O)oc2c1 | . | . | . | . | . | 349
COc1ccc(C2=CC(=O)OC(C)(c3ccccc3)O2)cc1 (stereo not given) | 0 | 2 | -1 | -2 | 10 | 435
Cc1ccc(-n2nc3c(=O)n(CC(=O)NCCc4ccc(Cl)cc4)nc(C)c3c2C)cc1 | 18* | -1 | -2 | -5 | 2 | 247
CCn1c(SCC(=O)O)nc2sc3c(c2c1=O)CCC3 | -1 | -1 | -2 | -9 | 14 | 254
CCOc1cc(/C=C2\SC(=O)N(c3ccc(O)cc3)C2=O)ccc1O | -2 | 7 | 10* | -14 | 7 | 429
COc1cc(C(=O)Nc2nnc(CC(C)C)s2)c([N+](=O)[O-])cc1OC | -3 | 7 | -3 | -6 | 20 | 242
Cc1ccc(CNC(=O)c2cc3c(=O)n4ccccc4nc3n(Cc3ccco3)c2=N)cc1 | . | -2 | . | -10 | 20 | 369
CCOc1cc(/C=C2/C(=N)N3OC(C)=CC3=NC2=O)ccc1OCCOc1ccccc1 | -2 | -2 | -3 | -6 | 16 | 172
O=C(CSc1nnc(NC(=O)C2CC(=O)N(c3ccc(F)cc3)C2)s1)NCc1ccco1 (stereo not given) | -2 | 0 | -4 | 0 | 6 | 608
CCC(=O)N(CCC(c1ccco1)c1ccccc1OC)Cc1cccs1 (stereo not given) | 4 | 2 | -2 | 3 | 7 | 187
COc1ccccc1N1CCN(C(=O)c2cccc(S(=O)(=O)NCc3cccnc3)c2)CC1 | . | . | . | . | . | 344
CCn1c(-c2cccnc2)n[nH]c1=S | -2 | -1 | -4 | -14 | 5 | 266
COc1ccc(-c2nc3ccc(N4CCN(C)CC4)cc3c(=O)[nH]2)cc1 | -3 | 1 | 8.1* | -2 | 16 | 227
CC(C)CC(=O)Nc1cccc2c1C(=O)N(c1ccccc1)C2=O | 7.5* | -5 | -1 | -7 | 11 | 152
CCS(=O)(=O)Nc1ccc(C2=NN(S(=O)(=O)CC)C(c3cccs3)C2)cc1 (stereo not given) | -2 | 7 | 0 | -8 | 12 | 507
O=C(O)C1C2C=CC(C2)C1C(=O)NCc1ccc(Cl)cc1Cl (stereo not given) | 7.6* | -5 | -1 | -14 | 10 | 363
CCCCOc1ccc(/C=C/C(=O)Nc2ccc(C(N)=O)cc2)cc1 | -2 | 3 | 1 | 10 | 51* | i
CCOC(=O)N1CCN(C(=O)Cn2nc(-c3ccc(Cl)cc3)ccc2=O)CC1 | -3 | 11 | -1 | -2 | 4 | 554
Cc1onc(C(=O)NCc2cccs2)c1[N+](=O)[O-] | 0 | 5 | -4 | 7 | 10 | 0
